Measured values published in PubChem BioAssay.
Inconclusive results are not listed.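 The calls were made as follows, unless noted: active = cell viability at or below a set limit in both duplicate runs, the limit being the all-compound median minus 4 SD (cut at about 23% in these data, passing the limit was not always enough); inconclusive = no clear call, values can overlap the other calls; inactive = the rest.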

What was measured:
[1] = S. cerevisiae growth inhibition in permissive medium (OD615), pilot counter-assay for S. cerevisiae lifespan shortening project, permissive growth control (AID 705;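 active = growth inhibition above 25% in both replicates, a cutoff set 3 SD above the mean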); details: OD615, 24 h, at 10 µM, active compounds read high
Method in brief: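 Test system: Saccharomyces cerevisiae strain carrying genetically modified DeaD replicative-lifespan system; buffer or medium: SC raffinose/galactose permissive medium; dosing: one dose 10 µM, DMSO 0.25% final; times: 24 h exposure, 30 °C; measured by: OD at 615 nm; read-out basis: growth inhibition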

[2] = S. cerevisiae growth inhibition in restrictive medium, OD615, pilot screen, restrictive growth control, yeast lifespan reduction project (AID 706;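 active = growth inhibition above a set limit, 3 SD over mean compound inhibition, in both replicates, cut at about 43% in these data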;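 also: modified DeaD lifespan yeast strain shifted to restrictive glucose medium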); details: OD615, 48 h, at 10 µM, active compounds read high
Method in brief: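 material = engineered S. cerevisiae DeaD strain | buffer or medium = glucose-based CSMM-D restrictive medium | dosing = one concentration, 10 µM final, 0.25% DMSO | schedule = 4 h pre-growth plus 48 h compound exposure, 30 °C | detection = OD615 absorbance reading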

[3] = doxorubicin toxicity protection in MRP-1 cells – H69AR cells, CellTiter-Glo, duplicate, MRP-1 activator project, pilot screen (AID 807;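 active = viability increase at or above a cutoff of the median across tested compounds plus 3 SD, cut at about 8.5% in these data, passing the limit was not always enough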;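 also: compound pretreatment 18-22 h then 72 h combined with doxorubicin; 0% = doxorubicin alone and 100% = vehicle without doxorubicin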); details: H69AR viability with doxorubicin, CellTiter-Glo luminescence; at 10 µM; active compounds read high
[4] = viability of HCT116 without oncogenic beta-catenin – human colon tumor cells, pilot screen (AID 823); details: HCT116 beta-catenin knockout viability, CellTiter-Glo, 60 h; at 10 µM; active compounds read low;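 also: 0% = wells killed by 20 µM Hyamine and 100% = untreated DMSO cell wells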
[5] = viability of PTEN-null HCT116 cells – cell-based, HCT116 clonal line, CellTiter-Glo, pilot screen (AID 824;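 active = viability at or below 27.92% in each of two runs, the all-compound median minus 4 SD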;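 also: 0% = 20 µM Hyamine control and 100% = vehicle cell control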); details: HCT116 PTEN-deleted viability, 60 h, at 10 µM, active compounds read low
[6] = RAM pathway blockade in budding yeast – dse1pr::URA3 reporter, 5-FOA selection, pilot screen (AID 869;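 active = inhibition over a set limit, the all-compound mean plus 3 SD, in both replicate runs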;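 also: 0% = DMSO wells with no growth and 100% = 10 µM 1-NA-PP1 with full growth; RAM network block rescues cells from 5-FOA so hits raise OD615 growth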); details: S. cerevisiae dse1pr::URA3 5-FOA growth, OD615, 2 d; at 10 µM; active compounds read high; strain carries analog-sensitive mutant Cbk1 kinase
[7] = RAM signaling pathway blockade in yeast – S. cerevisiae, Pdr1DBD-CYC8 efflux-inhibited sensitized strain, primary screen (AID 1298;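 active = RAM network inhibition above 8.4% in each of two replicates, 3 SD over the compound average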;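 also: 0% = DMSO untreated cells without growth and 100% = 10 µM 1-NA-PP1 full growth; higher means more yeast growth rescued from 5-FOA killing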); details: S. cerevisiae cbk1-as DSE1-URA3 strain, 5-FOA growth OD615, 2 d; at 50 µM; active compounds read high

Cc1nn(C)c(C)c1S(=O)(=O)N(CC(=O)Nc1ccc2c(c1)OCO2)c1ccc(C(C)C)cc1
inactive: growth inhibition [1] -19.5% | growth inhibition [2] -7.85% | viability increase [3] -2.38% | viability [4] 102% | viability [5] 99.4% | inhibition [6] 2.36% | RAM network inhibition [7] 2.62%

COc1ccc2nc(SCc3nc(N)nc(Nc4ccccc4)n3)[nH]c2c1
inactive: growth inhibition [1] -8.8% | growth inhibition [2] 15.4% | viability increase [3] 0.65% | viability [4] 67.7% | viability [5] 80.3% | inhibition [6] 0.72% | RAM network inhibition [7] 6.33%

CN(CCCNC(=O)Cn1cc2c(n1)CCCC2)C1CCCCC1
inactive: growth inhibition [1] -2.1% | growth inhibition [2] -0.155% | viability increase [3] -3.43% | viability [4] 99.2% | viability [5] 90.2% | inhibition [6] -1.29% | RAM network inhibition [7] 1.23%

COc1ccc(NC(=O)Nc2cccc(OC)c2)cc1
inactive: growth inhibition [1] -3.64% | growth inhibition [2] -19.4% | viability increase [3] -0.65% | viability [4] 95.3% | viability [5] 93.4% | inhibition [6] 1.02% | RAM network inhibition [7] 1.14%

CCOC(=O)c1sc(NC(=O)C2CCCO2)c(C(=O)OCC)c1C (configuration not stated)
inactive: growth inhibition [1] -9.48% | growth inhibition [2] -8.48% | viability increase [3] -2.56% | viability [4] 102% | viability [5] 93% | inhibition [6] 1.31% | RAM network inhibition [7] 2.09%

Cn1c(Cn2c(=O)sc3ccccc32)nnc1SCC(=O)N1CCN(c2ccccc2)CC1
inactive: growth inhibition [1] 0.845% | growth inhibition [2] 24.3% | viability increase [3] -0.95% | viability [4] 100% | viability [5] 96.6% | inhibition [6] 0.04% | RAM network inhibition [7] 3.66%

O=C(NCCOC(=O)c1ccc(C(=O)OCCNC(=O)c2ccccc2)o1)c1ccccc1
inactive: growth inhibition [1] 4.22% | growth inhibition [2] 13.6% | viability increase [3] 0.02% | viability [4] 100% | viability [5] 103% | inhibition [6] 1.25% | RAM network inhibition [7] 6.33%

Cc1cc(Nc2ccc(F)cc2C)n2nc(C)nc2n1
inactive: growth inhibition [1] -2.58% | growth inhibition [2] -5.02% | viability increase [3] -1.42% | viability [4] 101% | viability [5] 98.7% | inhibition [6] 2.01% | RAM network inhibition [7] 5.08%

Cc1nc(C)c(C(=O)Nc2ccccc2)s1
inactive: growth inhibition [1] -0.755% | growth inhibition [2] -6.96% | viability increase [3] -0.17% | viability [4] 98.4% | viability [5] 88.3% | inhibition [6] 0.68% | RAM network inhibition [7] 3.02%

CCOCCCNC(=O)CN1C(=O)CSc2ccccc21
inactive: growth inhibition [1] -18.9% | growth inhibition [2] -6.29% | viability increase [3] -0.22% | viability [4] 101% | viability [5] 98.9% | inhibition [6] 1.49% | RAM network inhibition [7] 2.6%

COc1ccc(-n2c3c(cc(C(=O)N4CCC(C)CC4)c2=O)C(=O)CC(C)(C)C3)cc1
inactive: growth inhibition [1] -3.21% | growth inhibition [2] 7.18% | viability increase [3] -2.27% | viability [4] 111% | viability [5] 101% | inhibition [6] 1.98% | RAM network inhibition [7] 0.25%

COc1ccc(CC2CCOC2=O)cc1 (configuration not stated)
inactive: growth inhibition [1] -10.7% | growth inhibition [2] -8.8% | viability increase [3] 0.08% | viability [4] 98% | viability [5] 93.9% | inhibition [6] 1.93% | RAM network inhibition [7] -0.09%

Nc1ccccc1SCc1cn2cccnc2n1
inactive: growth inhibition [1] 1.29% | growth inhibition [2] 12% | viability increase [3] -2.43% | viability [4] 109% | viability [5] 98% | inhibition [6] 2.13% | RAM network inhibition [7] 3.55%

Cc1ccc(N2C(=O)CC(N3CCN(C4CCc5ccccc5C4)CC3)C2=O)cc1 (configuration not stated)
inactive: growth inhibition [1] -2.06% | growth inhibition [2] 1.44% | viability increase [3] -2.69% | viability [4] 102% | viability [5] 98.2% | inhibition [6] 0.215% | RAM network inhibition [7] 6.5%

Cc1c(NC(=O)C2CCN(S(=O)(=O)c3ccccc3)CC2)c(=O)n(-c2ccccc2)n1C
inactive: growth inhibition [1] -3.65% | growth inhibition [2] -4.28% | viability increase [3] -2.25% | viability [4] 96.5% | viability [5] 88.8% | inhibition [6] 1.45% | RAM network inhibition [7] 6.15%

COc1ccccc1-c1c(C)nn2c(N3CCN(c4ccccc4OC)CC3)cc(C)nc12
inactive: growth inhibition [1] -0.095% | growth inhibition [2] 6.77% | viability increase [3] -1.57% | viability [4] 60.7% | viability [5] 63.2% | inhibition [6] 0.775% | RAM network inhibition [7] 1.3%

Cn1c(Cn2c(=O)sc3ccccc32)nnc1SCC(=O)NC1CCCC1
inactive: growth inhibition [1] -9.37% | growth inhibition [2] -5.96% | viability increase [3] -1.04% | viability [4] 102% | viability [5] 103% | inhibition [6] 0% | RAM network inhibition [7] 3.56%

O=C(OCCN(C1=NS(=O)(=O)c2ccccc21)c1ccc(Cl)cc1)c1ccco1
inactive: growth inhibition [1] -15.9% | growth inhibition [2] -5.49% | viability increase [3] -5.7% | viability [4] 82.2% | viability [5] 91.5% | inhibition [6] 1.44% | RAM network inhibition [7] 4.02%

COc1ccccc1N1CCN(C(=O)CN(c2ccccc2OC)S(=O)(=O)c2ccccc2)CC1
inactive: growth inhibition [1] -0.685% | growth inhibition [2] -7.83% | viability increase [3] -1.57% | viability [4] 87.5% | viability [5] 83.9% | inhibition [6] 0.845% | RAM network inhibition [7] 4.88%

COc1ccc(OC)c2[nH]c(=O)c(CCNC(C)=O)cc12
inactive: growth inhibition [1] -6.6% | growth inhibition [2] 3.73% | viability increase [3] -0.39% | viability [4] 109% | viability [5] 104% | inhibition [6] 2.21% | RAM network inhibition [7] 1.88%

O=C(c1ccc(S(=O)(=O)N2CCOCC2)cc1)N1CCN(c2ccccc2)CC1
inactive: growth inhibition [1] -12.5% | growth inhibition [2] 2.02% | viability increase [3] 0.13% | viability [4] 93.7% | viability [5] 101% | inhibition [6] 1.82% | RAM network inhibition [7] 1.64%

CCCc1c(C(=O)OCC)[nH]c2c1C(=O)CCC2
inactive: growth inhibition [1] 1.82% | growth inhibition [2] 2.14% | viability increase [3] -2.07% | viability [4] 107% | viability [5] 95.3% | inhibition [6] 1.46% | RAM network inhibition [7] 2.61%

O=C(NCCCN1CCC(Cc2ccccc2)CC1)C1CCC(=O)N1C1CCCC1 (configuration not stated)
inactive: growth inhibition [1] 0.095% | growth inhibition [2] 10.8% | viability increase [3] -0.92% | viability [4] 79.7% | viability [5] 96.9% | inhibition [6] 0.3% | RAM network inhibition [7] 1.85%

Cc1cccc(OCc2nnc(SCC(=O)NCCc3ccccc3)o2)c1
inactive: growth inhibition [1] -3.83% | growth inhibition [2] -15.6% | viability increase [3] -1.67% | viability [4] 98% | viability [5] 95.2% | inhibition [6] 3.1% | RAM network inhibition [7] 1.99%

CN(C)S(=O)(=O)c1ccc(C(=O)Nc2ccc(Cl)cc2)cc1
inactive: growth inhibition [1] -3.1% | growth inhibition [2] -5.55% | viability increase [3] -1.63% | viability [4] 77.5% | viability [5] 88.8% | inhibition [6] 2.33% | RAM network inhibition [7] 3.74%

O=C1Nc2ccc(S(=O)(=O)N3CCCCCC3)c3cccc1c23
inactive: growth inhibition [1] -0.465% | growth inhibition [2] -4.72% | viability increase [3] -2.03% | viability [4] 95.2% | viability [5] 86.2% | inhibition [6] 1.57% | RAM network inhibition [7] 0.81%

C=CCOC(=O)CCP(=O)(CCC(=O)OCC=C)c1ccccc1
inactive: growth inhibition [1] 5.05% | growth inhibition [2] 1.05% | viability increase [3] -1.13% | viability [4] 96.5% | viability [5] 98.8% | inhibition [6] -0.22% | RAM network inhibition [7] -1.29%

CCn1cc(C(=O)NC2CCCCCC2)c(=O)c2cc(S(=O)(=O)N3CCCCC3)ccc21
inactive: growth inhibition [1] -3.87% | growth inhibition [2] -20.1% | viability increase [3] -8.11% | viability [4] 72.2% | viability [5] 69.8% | inhibition [6] 0.625% | RAM network inhibition [7] 2.45%

CCOc1ccc2nc(N3CCCC(C(=O)N4CCN(CC)CC4)C3)sc2c1 (configuration not stated)
inactive: growth inhibition [1] -4.44% | growth inhibition [2] -8.34% | viability increase [3] 0.55% | viability [4] 102% | viability [5] 96.2% | inhibition [6] 0.775% | RAM network inhibition [7] 2.01%

COc1ccc(C(=O)Nc2nncs2)cc1S(=O)(=O)N1CC(c2ccccc2)CC1=O (configuration not stated)
inactive: growth inhibition [1] -12.7% | growth inhibition [2] 18% | viability increase [3] 0.31% | viability [4] 101% | viability [5] 87% | inhibition [6] 0.92% | RAM network inhibition [7] 3.31%

COc1cccc(-n2c(=O)[nH]cc(C(=O)Nc3ccc(NC(C)=O)cc3)c2=O)c1
inactive: growth inhibition [1] -13.3% | growth inhibition [2] 4% | viability increase [3] 0.63% | viability [4] 106% | viability [5] 96.6% | inhibition [6] 3.3% | RAM network inhibition [7] 4.32%

COc1nc(Nc2ccc(C(C)=O)cc2)nc(OC)n1
inactive: growth inhibition [1] 0.42% | growth inhibition [2] -4.17% | viability increase [3] -4.04% | viability [4] 99.5% | viability [5] 97.9% | inhibition [6] 1.75% | RAM network inhibition [7] 6.28%

CCC(C#CCN1CCOCC1)(CC)OCCC#N
inactive: growth inhibition [1] -6.57% | growth inhibition [2] -3.89% | viability increase [3] -0.51% | viability [4] 97% | viability [5] 95.9% | inhibition [6] 1.35% | RAM network inhibition [7] 0.88%

COc1ccc(C(=O)Nc2ccc(S(=O)(=O)Nc3cc(C)nc(C)n3)cc2)c(OC)c1
inactive: growth inhibition [1] 6.9% | growth inhibition [2] -0.365% | viability increase [3] 0.28% | viability [4] 98.6% | viability [5] 95.8% | inhibition [6] 1.77% | RAM network inhibition [7] 3.78%

CCC(CC)C(=O)N1c2ccc(F)cc2CCC1C (configuration not stated)
inactive: growth inhibition [1] -16.6% | growth inhibition [2] -10.7% | viability increase [3] -0.23% | viability [4] 95.3% | viability [5] 93.9% | inhibition [6] 1.31% | RAM network inhibition [7] 1.96%

CCCS(=O)(=O)c1nc(S(=O)(=O)c2ccc(C)cc2)c(NCCN2CCOCC2)s1
inactive: growth inhibition [1] -8.93% | growth inhibition [2] -6.58% | viability increase [3] -0.11% | viability [4] 93.7% | viability [5] 86.7% | inhibition [6] 1.04% | RAM network inhibition [7] 6.38%
